According to ChEMBL document CHEMBL5360548, “Fatty acids as molecular carriers in cleavable antifungal conjugates” (Eur J Med Chem, 2023):
Converted amounts (≈) assume the structure as drawn. The source made the active and inactive calls. No cut-off for these calls is given here.

Tests used:
Candida albicans [1] = assay: Antifungal activity Candida albicans ATCC 10231 at 512 ug/ml by two-fold dilution method; type: functional, organism-based; conditions: dose 512.0 µg/ml
Procedure, shortened: (§1)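 Serial two-fold broth microdilution MIC per CLSI M27-A3, in RPMI-1640 without bicarbonate, with L-glutamine, 2% glucose and 3.45% MOPS, pH 7.0. Conjugates tested at 512–1 µg mL-1, 5-FC at 64–0.125 µg mL-1. Strains maintained at 30 °C in YPD medium and stored on YPD agar.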

[2] = Induction of hemolysis in human RBC incubated for 30 mins by absorbance based microplate reader analysis; type: toxicity, cell-based, Erythrocyte; conditions: human red blood cells (erythrocytes)
Procedure, shortened: (§2)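 Human erythrocytes at 2 × 10^7 cells mL-1 in saline, exposed to two-fold dilutions from DMSO stocks (final 200–0.4 µg mL-1), 37 °C, 30 min, then centrifuged. Hemoglobin in supernatant read at A540. Percent hemolysis scaled between DMSO (0%) and Triton X-100 (100%) controls. EH50 interpolated as the concentration giving 50% of the positive-control A540.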

Nakaseomyces glabratus = assay: Antifungal activity Candida glabrata DSM 11226 by two-fold dilution method; type: functional; procedure, shortened: as §1
Candida parapsilosis = assay: Antifungal activity Candida parapsilosis DSM 5784 by two-fold dilution method; type: functional; conditions: Lodderomyces parapsilosis; procedure, shortened: as §1
Kluyveromyces marxianus = assay: Antifungal activity Candida pseudotropicalis KKP 324 by two-fold dilution method; type: functional; procedure, shortened: as §1
Debaryomyces hansenii = assay: Antifungal activity Candida famata DSM 3428 by two-fold dilution method; type: functional; procedure, shortened: as §1
Diutina rugosa = assay: Antifungal activity Candida rugosa DSM 2031 by two-fold dilution method; type: functional; procedure, shortened: as §1
Candida albicans [3] = assay: Antifungal activity Candida albicans ATCC 10231 by two-fold dilution method; type: functional; procedure, shortened: as §1
[4] = Induction of hemolysis in human RBC at upto 200 ug/ml incubated for 30 mins by absorbance based microplate reader analysis relative to control; type: toxicity, cell-based, Erythrocyte; conditions: human red blood cells (erythrocytes), up to 200 µg/mL; procedure, shortened: as §2
[5] = test system: Meyerozyma guilliermondii; assay: Antifungal activity Candida guilliermondii DSM 11947 by two-fold dilution method; type: functional; procedure, shortened: as §1
Pichia kudriavzevii = assay: Antifungal activity Candida krusei DSM 6128 by two-fold dilution method; type: functional; procedure, shortened: as §1
[6] = Drug localization in cytoplasm of Candida cells measured after 1 hr by confocal microscopy based analysis; type: ADME, cell-based
Procedure, shortened: (§3)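 Candida from overnight YPD culture were washed, grown in RPMI-1640 at 30 °C with shaking from OD660 0.1 to 0.3, then resuspended in PBS to OD660 0.2. Fluorescent conjugate added to 50 µg mL-1 final and incubated at 30 °C, 150 rpm. Samples taken over time, washed 4× in PBS, imaged by confocal microscopy (ex 438, em 527 nm).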

[7] = Drug uptake in Candida glabrata cells assessed as increase in number of cells emitting green fluorescence measured after 10 to 30 mins by fluorescence based analysis; type: ADME, cell-based; conditions: nakaseomyces glabratus; time 10-30 min; procedure, shortened: as §3

MIC (Nakaseomyces glabratus) [µg/mL] | MIC (Candida parapsilosis) [µg/mL] | MIC (Kluyveromyces marxianus) [µg/mL] | MIC (Debaryomyces hansenii) [µg/mL] | MIC (Diutina rugosa) [µg/mL] | MIC (Candida albicans [3]) [µg/mL] | MIC [5] [µg/mL] | MIC (Pichia kudriavzevii) [µg/mL] | Drug uptake [6] | Drug uptake [7] | SMILES | Activity (Candida albicans [1]) | HC50 at 0.5 h [2] [µg/mL] | hemolysis at 0.5 h [4] [%]
32 (≈ 53.3 µM) | 128 (≈ 213 µM) | 512 (≈ 854 µM) | 256 (≈ 427 µM) | > 512 | 128 (≈ 213 µM) | 256 (≈ 427 µM) | > 512 |  |  | CCCCCCCCCCCCCCCCCC(=O)Oc1cc(C)cc(C)c1C(C)(C)CC(=O)Oc1ncc(F)c(N)n1 |  |  | < 5
2 (≈ 3.68 µM) | 4 (≈ 7.36 µM) | 32 (≈ 58.9 µM) | 4 (≈ 7.36 µM) | 16 (≈ 29.4 µM) | 4 (≈ 7.36 µM) | 8 (≈ 14.7 µM) | 512 (≈ 942 µM) |  |  | CCCCCCCCCCCCCC(=O)Oc1cc(C)cc(C)c1C(C)(C)CC(=O)Oc1ncc(F)c(N)n1 |  |  | < 5
8 (≈ 14 µM) | 8 (≈ 14 µM) | 128 (≈ 224 µM) | 16 (≈ 28 µM) | 64 (≈ 112 µM) | 16 (≈ 28 µM) | 32 (≈ 56 µM) | > 512 |  |  | CCCCCCCCCCCCCCCC(=O)Oc1cc(C)cc(C)c1C(C)(C)CC(=O)Oc1ncc(F)c(N)n1 |  |  | < 5
4 (≈ 8.2 µM) | 4 (≈ 8.2 µM) | 32 (≈ 65.6 µM) | 8 (≈ 16.4 µM) | 16 (≈ 32.8 µM) | 8 (≈ 16.4 µM) | 8 (≈ 16.4 µM) | 256 (≈ 525 µM) |  |  | CCCCCCCCCC(=O)Oc1cc(C)cc(C)c1C(C)(C)CC(=O)Oc1ncc(F)c(N)n1 |  |  | < 5
4 (≈ 7.76 µM) | 4 (≈ 7.76 µM) | 64 (≈ 124 µM) | 4 (≈ 7.76 µM) | 16 (≈ 31 µM) | 8 (≈ 15.5 µM) | 8 (≈ 15.5 µM) | 256 (≈ 496 µM) |  |  | CCCCCCCCCCCC(=O)Oc1cc(C)cc(C)c1C(C)(C)CC(=O)Oc1ncc(F)c(N)n1 |  |  | < 5

The next lines start with the compound.

SMILES | MIC (Nakaseomyces glabratus) [µg/mL] | MIC (Candida parapsilosis) [µg/mL] | MIC (Kluyveromyces marxianus) [µg/mL] | MIC (Debaryomyces hansenii) [µg/mL] | MIC (Diutina rugosa) [µg/mL] | MIC (Candida albicans [3]) [µg/mL] | MIC [5] [µg/mL] | MIC (Pichia kudriavzevii) [µg/mL] | Drug uptake [6] | Drug uptake [7] | Activity (Candida albicans [1]) | HC50 at 0.5 h [2] [µg/mL] | hemolysis at 0.5 h [4] [%]
CCCCCCCCCCCCCCCC(=O)Oc1cc(C)cc(C)c1C(C)(C)CC(=O)NCCNc1ccc2c3c(cccc13)C(=O)N(CCCC)C2=O |  |  |  |  |  |  |  |  |  |  | inactive |  | 
C[C@@H]1[C@H](O)[C@@H](C)/C=C/C=C/C=C/C=C/C=C/C=C/C=C/[C@H](O[C@@H]2O[C@H](C)[C@@H](O)[C@H](N)[C@@H]2O)C[C@@H]2O[C@](O)(C[C@@H](O)C[C@@H](O)[C@H](O)CC[C@@H](O)C[C@@H](O)CC(=O)O[C@H]1C)C[C@H](O)[C@H]2C(=O)O [AMPHOTERICIN B] |  |  |  |  |  |  |  |  |  |  |  | 3.46 | 
CC(=O)Oc1cc(C)cc(C)c1C(C)(C)CC(=O)Oc1ncc(F)c(N)n1 | 8 (≈ 21.3 µM) | 4 (≈ 10.7 µM) | 64 (≈ 170 µM) | 8 (≈ 21.3 µM) | 32 (≈ 85.2 µM) | 16 (≈ 42.6 µM) | 16 (≈ 42.6 µM) | > 512 |  |  |  |  | < 5
CCCCCCCCCCCC(=O)Oc1cc(C)cc(C)c1C(C)(C)CC(=O)NCCNc1ccc2c3c(cccc13)C(=O)N(CCCC)C2=O |  |  |  |  |  |  |  |  |  |  | inactive |  | 
CCCCN1C(=O)c2cccc3c(NCCNC(=O)CC(C)(C)c4c(C)cc(C)cc4OC(C)=O)ccc(c23)C1=O |  |  |  |  |  |  |  |  |  |  | inactive |  | 
CCCCCCCCCCCCCCCCCC(=O)Oc1cc(C)cc(C)c1C(C)(C)CC(=O)NCCNc1ccc2c3c(cccc13)C(=O)N(CCCC)C2=O |  |  |  |  |  |  |  |  |  |  | inactive |  | 
CCCCCCCCCC(=O)Oc1cc(C)cc(C)c1C(C)(C)CC(=O)NCCNc1ccc2c3c(cccc13)C(=O)N(CCCC)C2=O |  |  |  |  |  |  |  |  |  |  | inactive |  | 
Nc1nc(=O)[nH]cc1F [FLUCYTOSINE] | 0.5 (≈ 3.87 µM) | 2 (≈ 15.5 µM) | 1 (≈ 7.75 µM) | 1 (≈ 7.75 µM) | 2 (≈ 15.5 µM) | 1 (≈ 7.75 µM) | 0.5 (≈ 3.87 µM) | > 512 |  |  |  |  | 
CCCCCCCC(=O)Oc1cc(C)cc(C)c1C(C)(C)CC(=O)Oc1ncc(F)c(N)n1 | 2 (≈ 4.35 µM) | 4 (≈ 8.7 µM) | 32 (≈ 69.6 µM) | 4 (≈ 8.7 µM) | 16 (≈ 34.8 µM) | 8 (≈ 17.4 µM) | 8 (≈ 17.4 µM) | 128 (≈ 279 µM) |  |  |  |  | < 5
CCCCCCCC(=O)Oc1cc(C)cc(C)c1C(C)(C)CC(=O)NCCNc1ccc2c3c(cccc13)C(=O)N(CCCC)C2=O |  |  |  |  |  |  |  |  | Active | Active | inactive |  | 
CCCCCCCCCCCCCC(=O)Oc1cc(C)cc(C)c1C(C)(C)CC(=O)NCCNc1ccc2c3c(cccc13)C(=O)N(CCCC)C2=O |  |  |  |  |  |  |  |  |  |  | inactive |  | 
